# GRIN3A LBD mod – binders of NR3A ligand-binding domain, primary screen, biophysical, differential scanning fluorimetry, uHTS; Glutamate receptor ionotropic, NMDA 3A (GRIN3A) ligand-binding domain; NR3A LBD differential scanning fluorimetry, Tm shift; 0% = protein alone, 100% = glycine-bound protein; Tm shift relative to glycine control, % at 25 µM; 2.5% of 340,000 active;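 active = melting temperature shift of at least 10% of the positive control shift, at one fixed dose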
# aDG glyco up – activators of alpha-DG glycosylation, primary screen, uHTS, Pro5-aDG cells, AlphaScreen; alpha-DG glycosylation AlphaScreen (IIH6); 0% Pro5, 100% B10-LARGE cell signal; AID 624168, 2012; 0.22% of 360,000 active; activation, % at 10 µM;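 active = activation of at least 8% versus controls, or a plate z-score of at least 8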;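 note: Pro5 are CHO cells carrying HIG-tagged alpha-DG that lacks glycosylation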
# CHOP inhibitor – inhibitors of CHOP promoter induction, primary screen, cell-based, unfolded protein response, luciferase reporter; CHO-K1 CHOP-promoter luciferase, tunicamycin-induced, 15-18 h; inhibition, % at 10 µM; 3.8% of 220,000 active; AID 2732, 2010;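 active = compounds that reduced the stress-induced luciferase reporter signal by more than about 70% of percent inhibition, limit read from the data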;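 note: 0% = tunicamycin plus vehicle and 100% = wells without tunicamycin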
# MPTP block – mitochondrial permeability transition pore inhibitors, primary screen, biochemical, isolated mouse mitochondria, absorbance. Ca2+ swelling absorbance, 30 min. inhibition, % at 10 µM. 1.4% of 360,000 active. AID 602449, 2012;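 active = inhibition of 50% or more, scaled per plate between neutral and stimulator controls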;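 note: 0% = DMSO wells given calcium and 100% = 1 mM EGTA wells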
# UPR CHOP act – activators of apoptotic CHOP UPR arm, primary screen, cell-based, CHO-CHOP luciferase reporter, luminescence, uHTS. UPR activation; percent of tunicamycin response over DMSO baseline. activation, % at 10 µM. 0.34% of 330,000 active. AID 449763, 2010;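 active = at 10 µM dose, activation of 40% or more, normalized to positive control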;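 note: 100% = tunicamycin at 10 µg/mL and 0% = DMSO alone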
#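 Material: CHO-CHOP cells, stable luciferase reporter of PERK-eIF2a-CHOP signalling; quantity: 500 reporter cells seeded per well; buffer or medium: F12 medium containing 10% fetal bovine serum; compound: one dose, 10 µM in 0.5% DMSO; incubation: 6 h compound treatment, 37 °C; measured by: Steady-Glo luciferase luminescence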
# UPR XBP1 act – activators of adaptive XBP1 UPR arm, primary screen, cell-based, CHO-XBP1 luciferase reporter, luminescence, uHTS | 0.33% of 330,000 active | activation, % at 20 µM | AID 463104, 2010 | IRE1-XBP1 UPR activation; percent of tunicamycin response, DMSO as zero;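 active = versus positive control, 20 µM dose yields 30% or more activation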;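 note: 100% = tunicamycin at 10 µg/mL and 0% = DMSO only wells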
#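 Material – CHO cell line with stable XBP1 luciferase reporter · Buffer or medium – F12 plus 10% FBS · Compound – single point, 20 µM final compound, 1% DMSO · Schedule – 16-18 h cell attachment at 37 °C, then 6 h compound exposure · Signal – Steady-Glo luminescence read · Benchmarks – high control tunicamycin 10 µg/mL final, low control DMSO vehicle only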
# Rh123 counter – fluorescence retest of MPTP screen hits in isolated mitochondria, single concentration. shares compounds with MPTP block. membrane potential, Rhodamine 123 fluorescence. inhibition, % at 10 µM. 78% of 5,000 active. AID 624504, 2012; in the data active = inhibition above about 22%;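 note: 0% = DMSO vehicle and 100% = positive control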
# MPTP swell DR – mitochondrial permeability transition pore inhibitors, dose response, biochemical, absorbance, uHTS hits | shares compounds with MPTP block | isolated mitochondria swelling | IC50, µM | 58% of 780 active; in the data active = IC50 below about 20 µM
# MPTP cs DR – fluorescent counter-screen in isolated mitochondria, dose response, counter-screen for MPTP inhibitor project, biochemical, fluorescence, uHTS hits. isolated mitochondria counterscreen, fluorescence read-out. AID 651564, 2012. 49% of 780 active. shares compounds with MPTP block. IC50, µM; in the data active = IC50 below about 80 µM
# * marks the source's active call; other numbers are inactive results; i = inactive; . = no result shown. Sampled rows, rich in hits. Any-hit rate of the full collection: about 5.6%.
SMILES,GRIN3A LBD mod,aDG glyco up,CHOP inhibitor,MPTP block,UPR CHOP act,UPR XBP1 act,Rh123 counter,others
CCOC(=O)c1c(C)[nH]c(C(=O)N/N=C/c2cc([N+](=O)[O-])ccc2O)c1C,-0.7,-0.2,.,56.4*,1.4,-0.7,10.6,
COc1ccc(-c2cn3c(C)c(C(=O)Nc4cccc(NC(C)=O)c4)sc3n2)cc1,13.2*,0.8,-0.2,79.7*,5.8,3.5,23.5*,
O=C(Nc1ccc(Cl)c([N+](=O)[O-])c1)ONC1=NCCCCC1,0.2,0.5,-4.0,81.5*,2.9,-3.7,90.8*,
CCCCOc1ccc(C(=O)N/N=C/c2cn[nH]c2-c2ccc(OC)c(OC)c2)cc1,-11.6,-0.1,6.9,-19.8,4.6,-0.8,.,
COc1ccc(N2CCc3c(C)nc4c(OC)cc(OC)cc4c32)c(OC)c1,-1.3,0.2,48.0,63.9*,-0.6,-2.5,72.4*,
O=C(Nc1ccc(Cl)c(Cl)c1)Nc1cc(C(=O)N2CCOCC2)ccc1N1CCCCC1,-3.6,-0.1,.,94.6*,3.1,-1.0,-2.1,MPTP swell DR=18.2*;MPTP cs DR=<2.5*
Cc1nc2ccccc2n1Cc1ccccc1Br,-1.2,2.3,.,73.1*,1.4,-2.6,80.9*,
COC(=O)c1ccccc1N1CCS(=O)(=O)CC1,-3.7,-0.4,15.6,-2.1,1.3,-2.3,.,
Cc1cccc(NC(=S)N(Cc2cccc(Br)c2)CC2CCC(C(=O)O)CC2)c1 (stereo unspecified),1.4,-0.4,-25.0,-2.4,-1.3,-2.1,.,
COC(=O)c1cccc(NC(=S)Nc2ccc(Cl)c(Cl)c2)c1,22.6*,0.1,11.7,79.6*,0.8,2.1,90.6*,
Oc1ccc(C=NNc2ccccn2)c(O)c1,3.7,2.0,.,0.4,.,.,.,
CC(C)c1ccc(/C=C(\NC(=O)c2ccccc2)C(=O)NCCCn2ccnc2)cc1,0.9,1.1,.,-0.5,2.6,-5.7,.,
COc1ccccc1-n1c(C)c(C(=O)O)c2cc(OC)c3ccccc3c21,1.2,0.4,.,0.8,2.0,1.5,.,
COc1ccc(C(=O)CC2(C(=O)O)CCCCC2)cc1,0.2,0.1,.,0.1,-1.0,1.1,.,
OC(COCC(F)(F)C(F)(F)C(F)(F)C(F)F)Cn1c2ccc(Cl)cc2c2cc(Cl)ccc21 (stereo unspecified),19.4*,1.7,59.6,80.4*,1.4,-0.4,52.2*,
O=C(O)C1CC=CCC1C(=O)N1CCN(c2nc(-c3ccccc3)c3ccccc3n2)CC1 (stereo unspecified),-1.4,1.9,-12.1,82.6*,1.8,0.6,-11.3,MPTP swell DR=10.3*;MPTP cs DR=>80
O=C(CSC1CC(=O)N(CC(c2ccccc2)c2ccccc2)C1=O)Nc1ccc(Cl)cc1 (stereo unspecified),9.1,0.7,52.7,74.6*,.,.,79.3*,
Nc1ncc(Br)cc1S(=O)(=O)Nc1cc(C(F)(F)F)cc(C(F)(F)F)c1,8.6,0.0,.,85.1*,-1.7,-1.9,84.6*,
CCC1=NN(C(=O)Cc2ccc(OC)c(OC)c2)C(O)(C(F)(F)F)C1 (stereo unspecified),-3.6,0.1,24.6,-0.4,-1.2,-0.6,.,
Nc1nc2c(nnn2Cc2ccc(Cl)c(Cl)c2)c(=O)[nH]1,-2.1,0.0,.,-2.2,.,.,.,

# Assay outcomes: PubChem, several laboratories
